ChEMBL document CHEMBL3352280, “Modulation of cAMP-specific PDE without emetogenic activity: new sulfide-like PDE7 inhibitors” (J Med Chem, 2014)
Calls of active or inactive are those of the source. The rule behind the calls is not given here.

Experiments:
[1] = biological target: T1, High affinity 3',5'-cyclic-AMP phosphodiesterase 7A (Homo sapiens, UniProt Q13946); experiment: Inhibition of human recombinant PDE7A1 assessed as inhibition of hydrolysis of [3H]cAMP at 10 uM after 20 mins by scintillation proximity assay
In short: (§1)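 Scintillation proximity assay with human recombinant enzyme: PDE7A1 0.02 U, PDE3A 0.02 U, PDE7B 0.5 U, PDE8A 0.5 U. Enzyme incubated with 5 nCi [3H]cAMP and inhibitor in kit buffer for 20 min at 30 °C. SPA beads added and shaken 1 h at room temperature, settled 30 min, radioactivity counted.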

[2] = biological target: cGMP-inhibited 3',5'-cyclic phosphodiesterase 3A (Homo sapiens) (UniProt Q14432); experiment: Inhibition of human recombinant PDE3A assessed as inhibition of hydrolysis of [3H]cAMP at 10 uM after 20 mins by scintillation proximity assay; in short: as §1
[3] = biological target: T2, 3',5'-cyclic-AMP phosphodiesterase 4D (Homo sapiens, UniProt Q08499); experiment: Inhibition of human recombinant PDE4D3 assessed after 60 mins by IMAP fluorescence polarization assay
[4] = biological target: T3, 3',5'-cyclic-AMP phosphodiesterase 4B (Homo sapiens, UniProt Q07343); experiment: Inhibition of human recombinant PDE4B2 assessed after 60 mins by IMAP fluorescence polarization assay
[5] = biological target: T1, High affinity 3',5'-cyclic-AMP phosphodiesterase 7A; experiment: Inhibition of human recombinant PDE7A1 assessed as inhibition of hydrolysis of [3H]cAMP after 20 mins by scintillation proximity assay; in short: as §1
[6] = biological target: T4, 3',5'-cyclic-AMP phosphodiesterase 7B (Homo sapiens, UniProt Q9NP56); experiment: Inhibition of human recombinant PDE7B assessed as inhibition of hydrolysis of [3H]cAMP at 10 uM after 20 mins by scintillation proximity assay; in short: as §1
[7] = biological target: T4, 3',5'-cyclic-AMP phosphodiesterase 7B; experiment: Inhibition of human recombinant PDE7B assessed as inhibition of hydrolysis of [3H]cAMP after 20 mins by scintillation proximity assay; in short: as §1
[8] = biological target: T2, 3',5'-cyclic-AMP phosphodiesterase 4D; experiment: Inhibition of human recombinant PDE4D3 assessed at 10 uM after 60 mins by IMAP fluorescence polarization assay
[9] = biological target: T3, 3',5'-cyclic-AMP phosphodiesterase 4B; experiment: Inhibition of human recombinant PDE4B2 assessed at 10 uM after 60 mins by IMAP fluorescence polarization assay
SH-SY5Y = experiment: Cytoprotective activity against 6-OHDA-induced death of human SH-SY5Y cells pretreated for 1 hr at 10 uM measured 16 hrs post 6-OHDA challenge by MTT assay; type: functional, cell-based
In short: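 Human neuroblastoma SH-SY5Y grown in F12/EMEM with 2 mM glutamine, 1% nonessential amino acids and 15% FBS at 37 °C, 5% CO2. Semiconfluent cells pretreated 1 h with compound, then 6-OHDA (35 μM) added for 16 h. Viability by MTT (0.5 mg/mL, 4 h), SDS/HCl solubilisation, absorbance 595 nm. Mean ± SD of three experiments.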

Astrocyte = experiment: Inhibition of LPS-induced NO production in rat astrocytes treated for 1 hr at 10 uM before LPS challenge measured after 24 hrs by Griess assay; type: functional, cell-based
In short: (§2)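 After 2 days, cells were pretreated with compound (10 μM), then LPS (10 μg/mL) was added for 24 h. Nitrite in the supernatant was measured by Griess reagent (15 min, room temperature, absorbance 492/540 nm). Mean ± SD of three experiments.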

Microglia = experiment: Inhibition of LPS-induced NO production in rat microglia treated for 1 hr at 10 uM before LPS challenge measured after 24 hrs by Griess assay; type: functional; in short: as §2
Phosphodiesterase 7 = Phosphodiesterase 7 (Homo sapiens, UniProt Q13946+Q9NP56); experiment: Inhibition of PDE7 (unknown origin); type: protein assay
Mus musculus = experiment: Emetogenic potential in surrogate emesis CD1 mouse model assessed as effect on xyclacine/ketamine-induced loss of righting reflex at 0.1 to 10 mg/kg, sc; type: ADME, organism-based; parameters: dose 0.1-10 mg/kg, route subcutaneous; conditions: in vivo

T1 sequence (Q13946 whole entry): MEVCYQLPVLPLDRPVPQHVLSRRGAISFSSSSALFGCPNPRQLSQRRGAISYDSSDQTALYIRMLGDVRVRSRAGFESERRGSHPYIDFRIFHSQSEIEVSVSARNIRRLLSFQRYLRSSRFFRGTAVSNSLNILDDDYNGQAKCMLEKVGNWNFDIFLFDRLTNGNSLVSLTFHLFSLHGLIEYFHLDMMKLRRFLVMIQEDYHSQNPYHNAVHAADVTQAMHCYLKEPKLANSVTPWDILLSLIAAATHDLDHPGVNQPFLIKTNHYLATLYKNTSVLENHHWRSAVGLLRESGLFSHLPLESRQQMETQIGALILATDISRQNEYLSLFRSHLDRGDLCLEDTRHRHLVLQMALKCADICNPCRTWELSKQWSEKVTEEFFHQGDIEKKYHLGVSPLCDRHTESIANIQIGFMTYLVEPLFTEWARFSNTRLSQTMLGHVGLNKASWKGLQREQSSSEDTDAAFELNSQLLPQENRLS
T3 sequence (Q07343 whole entry): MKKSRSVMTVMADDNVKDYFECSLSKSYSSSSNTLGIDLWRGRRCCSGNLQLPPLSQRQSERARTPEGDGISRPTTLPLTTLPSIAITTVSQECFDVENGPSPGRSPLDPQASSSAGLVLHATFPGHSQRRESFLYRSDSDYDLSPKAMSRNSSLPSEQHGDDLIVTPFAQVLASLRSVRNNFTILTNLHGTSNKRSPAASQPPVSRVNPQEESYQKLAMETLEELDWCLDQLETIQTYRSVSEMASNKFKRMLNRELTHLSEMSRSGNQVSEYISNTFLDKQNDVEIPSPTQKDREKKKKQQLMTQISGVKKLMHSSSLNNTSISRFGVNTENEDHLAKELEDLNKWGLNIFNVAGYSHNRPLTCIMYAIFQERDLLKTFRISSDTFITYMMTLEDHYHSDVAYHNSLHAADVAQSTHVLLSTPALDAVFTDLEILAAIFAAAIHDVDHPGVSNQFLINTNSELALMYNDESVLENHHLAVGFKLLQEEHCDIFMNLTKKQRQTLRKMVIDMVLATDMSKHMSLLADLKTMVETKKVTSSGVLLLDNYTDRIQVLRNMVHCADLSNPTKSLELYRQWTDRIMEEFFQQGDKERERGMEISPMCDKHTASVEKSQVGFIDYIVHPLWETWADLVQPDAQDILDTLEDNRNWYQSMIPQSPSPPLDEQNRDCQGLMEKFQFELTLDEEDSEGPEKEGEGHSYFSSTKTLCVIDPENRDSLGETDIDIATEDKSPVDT
T2 sequence (Q08499 whole entry): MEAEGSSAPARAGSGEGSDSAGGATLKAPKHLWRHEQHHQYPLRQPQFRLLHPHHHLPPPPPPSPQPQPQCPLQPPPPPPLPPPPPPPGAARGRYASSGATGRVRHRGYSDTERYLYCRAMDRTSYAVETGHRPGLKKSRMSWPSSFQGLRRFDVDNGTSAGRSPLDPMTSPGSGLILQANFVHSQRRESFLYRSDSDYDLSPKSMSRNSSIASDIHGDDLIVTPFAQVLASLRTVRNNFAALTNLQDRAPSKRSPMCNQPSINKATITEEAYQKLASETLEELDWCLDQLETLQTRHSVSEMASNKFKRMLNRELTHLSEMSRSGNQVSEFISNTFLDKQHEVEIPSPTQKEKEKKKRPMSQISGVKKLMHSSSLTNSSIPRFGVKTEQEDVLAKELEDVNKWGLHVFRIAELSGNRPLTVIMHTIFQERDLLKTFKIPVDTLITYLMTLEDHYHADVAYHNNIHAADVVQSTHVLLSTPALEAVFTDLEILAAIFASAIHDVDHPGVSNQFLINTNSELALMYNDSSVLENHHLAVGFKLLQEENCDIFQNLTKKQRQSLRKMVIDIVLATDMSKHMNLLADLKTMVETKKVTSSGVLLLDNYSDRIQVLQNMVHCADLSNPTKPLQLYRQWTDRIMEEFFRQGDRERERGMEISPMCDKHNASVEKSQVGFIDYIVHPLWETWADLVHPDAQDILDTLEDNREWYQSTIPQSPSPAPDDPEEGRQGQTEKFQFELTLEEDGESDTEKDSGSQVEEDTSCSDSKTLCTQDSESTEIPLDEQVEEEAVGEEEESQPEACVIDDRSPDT
T4 sequence (Q9NP56 whole entry): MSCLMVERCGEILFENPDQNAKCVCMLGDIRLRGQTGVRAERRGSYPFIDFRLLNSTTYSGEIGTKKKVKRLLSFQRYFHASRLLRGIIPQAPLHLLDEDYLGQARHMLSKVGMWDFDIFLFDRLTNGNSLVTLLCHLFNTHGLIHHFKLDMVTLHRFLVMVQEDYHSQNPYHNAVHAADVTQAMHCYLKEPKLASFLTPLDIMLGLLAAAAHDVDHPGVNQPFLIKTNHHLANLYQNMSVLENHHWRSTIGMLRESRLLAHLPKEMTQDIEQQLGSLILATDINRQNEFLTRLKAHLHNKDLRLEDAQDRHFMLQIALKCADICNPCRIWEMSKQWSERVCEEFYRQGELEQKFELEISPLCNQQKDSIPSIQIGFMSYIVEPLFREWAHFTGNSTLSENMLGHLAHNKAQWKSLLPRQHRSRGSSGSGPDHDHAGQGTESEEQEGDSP
Sequence of cGMP-inhibited 3',5'-cyclic phosphodiesterase 3A (Homo sapiens) (Q14432 whole entry): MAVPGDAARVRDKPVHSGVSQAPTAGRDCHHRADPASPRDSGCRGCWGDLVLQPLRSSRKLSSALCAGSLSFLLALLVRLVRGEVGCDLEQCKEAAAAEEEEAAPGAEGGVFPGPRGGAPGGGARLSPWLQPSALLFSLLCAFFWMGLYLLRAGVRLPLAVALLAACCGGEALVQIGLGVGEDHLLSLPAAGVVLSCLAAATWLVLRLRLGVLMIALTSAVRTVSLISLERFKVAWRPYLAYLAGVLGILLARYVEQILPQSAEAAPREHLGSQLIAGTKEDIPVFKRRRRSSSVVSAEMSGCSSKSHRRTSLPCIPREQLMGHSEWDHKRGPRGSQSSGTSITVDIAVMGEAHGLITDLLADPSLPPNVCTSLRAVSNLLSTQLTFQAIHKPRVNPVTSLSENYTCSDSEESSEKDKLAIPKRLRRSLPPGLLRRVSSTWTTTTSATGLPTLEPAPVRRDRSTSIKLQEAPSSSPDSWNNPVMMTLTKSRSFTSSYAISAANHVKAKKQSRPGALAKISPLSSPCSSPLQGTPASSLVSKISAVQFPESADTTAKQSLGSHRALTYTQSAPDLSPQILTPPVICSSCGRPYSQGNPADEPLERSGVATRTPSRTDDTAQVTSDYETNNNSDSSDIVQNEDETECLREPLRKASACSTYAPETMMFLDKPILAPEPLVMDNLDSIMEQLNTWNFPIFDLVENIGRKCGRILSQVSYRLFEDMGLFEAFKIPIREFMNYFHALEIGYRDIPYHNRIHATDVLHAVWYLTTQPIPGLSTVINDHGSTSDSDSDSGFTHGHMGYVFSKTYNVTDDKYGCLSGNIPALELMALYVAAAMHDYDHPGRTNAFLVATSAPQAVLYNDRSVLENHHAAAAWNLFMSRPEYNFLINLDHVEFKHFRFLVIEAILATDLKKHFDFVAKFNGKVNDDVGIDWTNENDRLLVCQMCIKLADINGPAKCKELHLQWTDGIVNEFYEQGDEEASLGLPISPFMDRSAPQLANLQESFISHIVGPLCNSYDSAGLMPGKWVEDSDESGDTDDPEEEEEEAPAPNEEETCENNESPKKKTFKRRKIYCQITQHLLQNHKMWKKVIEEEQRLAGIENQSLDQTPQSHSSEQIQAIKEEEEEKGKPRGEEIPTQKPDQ

inhibition [1] | IC50 [5] | SMILES | also measured
33% |  | O=[N+]([O-])c1ccc(SCc2ccccc2Br)c(Cl)c1 | 
99% |  | Cc1ccc([N+](=O)[O-])cc1S(=O)(=O)N(C)C | inhibition [2]: 0.43%; IC50 [3]: 1.28 µM; IC50 [4]: 1.8 µM
74% | 2.2 µM | O=[N+]([O-])c1ccc(Sc2ccccc2)c(Cl)c1 | 
63% | 9.27 µM | Nc1ccc(Sc2ccc([N+](=O)[O-])cc2C(F)(F)F)cc1 | 
38% |  | Nc1ccccc1Sc1ccc(F)cc1[N+](=O)[O-] | 
69% | 1.01 µM | O=[N+]([O-])c1ccc(Cl)cc1Sc1ccccc1Br | inhibition [6]: 71%; IC50 [7]: 2.2 µM; inhibition [2]: 16%; inhibition [8]: 2%; inhibition [9]: 6%; Activity (SH-SY5Y): Active; inhibition (Astrocyte): Active; inhibition (Microglia): Active
2% |  | Cc1cnc(Sc2ccc(-c3ccccc3)cc2)c([N+](=O)[O-])c1 | 
3% |  | Cc1cnc(Sc2cccc(N)c2)c([N+](=O)[O-])c1 | 
42% |  | Nc1ccccc1Sc1ccc([N+](=O)[O-])cc1C(F)(F)F | 
77% | 2.2 µM | Nc1ccc(Oc2ccc([N+](=O)[O-])cc2Cl)cc1 | 
71% | 2.2 µM | Nc1ccc(Sc2cc(Cl)ccc2[N+](=O)[O-])cc1 | 
56% | 7.98 µM | O=[N+]([O-])c1ccc(Cl)cc1Sc1ccccn1 | 
49% | 2.88 µM | O=[N+]([O-])c1cc(Cl)c(Cl)cc1Sc1ccccc1Br | 
60% | 8.77 µM | Nc1ccccc1Sc1ccc([N+](=O)[O-])cc1Cl | 
59% | 2.14 µM | O=[N+]([O-])c1ccc(Sc2ccccc2Br)c(Cl)c1 | 
31% |  | O=[N+]([O-])c1cc(Cl)ccc1SCc1ccccc1Br | 
32% |  | c1ccc(-c2ccc(Sc3ccccn3)cc2)cc1 | 
83% | 3.97 µM | Nc1ccc(Sc2ccc([N+](=O)[O-])cc2Cl)cc1 | 
27% |  | Cc1cnc(Sc2ccncc2)c([N+](=O)[O-])c1 | 
78% | 3.2 µM | Nc1cccc(Sc2ccc([N+](=O)[O-])cc2Cl)c1 | 
56% | 3.8 µM | CC(=O)c1ccc(Sc2ccncc2)c([N+](=O)[O-])c1 | 

inhibition [1] | IC50 [5] | SMILES | also measured
4% |  | CC(=O)Nc1ccc(Oc2ccc([N+](=O)[O-])cc2Cl)cc1 | 
58% | 2.1 µM | CC(=O)Nc1ccccc1Sc1cc(Cl)ccc1[N+](=O)[O-] | inhibition [2]: 10%; inhibition [8]: 10%; inhibition [9]: 11%
17% |  | CC(C)c1ccccc1Sc1ccc([N+](=O)[O-])cc1Cl | 
6% |  | O=[N+]([O-])c1ccc(Sc2ccc(Cl)cc2[N+](=O)[O-])cc1 | 
87% | 1.5 µM | O=[N+]([O-])c1cc(Cl)ccc1Sc1ccccc1 | inhibition [6]: 74%; IC50 [7]: 1.5 µM; inhibition [2]: 46%; inhibition [8]: 13%; inhibition [9]: 28%; Activity (SH-SY5Y): Active; inhibition (Astrocyte): Active; inhibition (Microglia): Active
66% | 5.45 µM | Nc1ccccc1Sc1cc(Cl)ccc1[N+](=O)[O-] | 
10% |  | CC(C)c1ccc(Sc2ccc(Cl)cc2[N+](=O)[O-])cc1 | 
69% | 5.2 µM | O=[N+]([O-])c1ccc(Sc2cccs2)c(Cl)c1 | 
15% |  | CC(C)c1ccc(Sc2ccc([N+](=O)[O-])cc2Cl)cc1 | 
44% |  | c1ccc(Sc2ccncc2)cc1 | 
11% |  | O=[N+]([O-])c1cc(Cl)ccc1Sc1ccc(Br)cc1 | 
70% | 3.3 µM | Nc1ccc(Oc2ccc(Cl)cc2[N+](=O)[O-])cc1 | 
91% | 0.72 µM | O=[N+]([O-])c1cc(Cl)ccc1Sc1ccncc1 | inhibition [6]: 76%; IC50 [7]: 13.9 µM; inhibition [2]: 33%; inhibition [8]: 74%; IC50 [3]: 3 µM; inhibition [9]: 77%; IC50 [4]: 4.4 µM; Activity (SH-SY5Y): Active; inhibition (Astrocyte): Active; inhibition (Microglia): Active
27% |  | CC(=O)NNc1ccccc1Sc1ccccc1Br | 
36% |  | Nc1cccc(Sc2ccncc2)c1 | 
46% | 6.5 µM | Nc1ccc(Sc2ccc(N)cc2Cl)cc1 | 
31% |  | O=[N+]([O-])c1ccsc1Sc1sccc1[N+](=O)[O-] | 
31% |  | CC(=O)Nc1ccccc1Sc1sccc1[N+](=O)[O-] | 
1% |  | O=[N+]([O-])c1ccc(Sc2ccc([N+](=O)[O-])cc2Cl)cc1 | 
17% |  | COc1ccc(Sc2cccnc2)cc1 | 
 |  | S=c1[nH]c2ccccc2c(=S)n1-c1ccccc1 | IC50 (Phosphodiesterase 7): 1.04 µM; Activity (Mus musculus): Non-toxic

inhibition [1] | IC50 [5] | SMILES | also measured
17% |  | CC(=O)Nc1ccc(Oc2ccc(Cl)cc2[N+](=O)[O-])cc1 | 
 | 4.27 µM | Nc1ccccc1Sc1sccc1[N+](=O)[O-] | 
80% | 1.88 µM | O=[N+]([O-])c1ccc(Cl)cc1Sc1ccncc1 | 
36% |  | O=[N+]([O-])c1ccc(Cl)cc1Sc1ccc(Br)cc1 | 
 |  | COc1cc(COC(=O)c2ccc(-c3ccccc3)o2)cc(OC)c1OC | IC50 (Phosphodiesterase 7): 5.17 µM; Activity (Mus musculus): Non-toxic
64% | 6.18 µM | Nc1ccc(Sc2ccc(F)cc2[N+](=O)[O-])cc1 | 
68% | 5.69 µM | Nc1cccc(Sc2ccc(Cl)cc2[N+](=O)[O-])c1 | 
 | 7.3 µM | Nc1ccc(Cl)cc1Sc1ccccc1[N+](=O)[O-] | 
23% |  | O=[N+]([O-])c1ccc(Sc2ccc(Br)cc2)c(Cl)c1 | 
79% | 0.99 µM | O=[N+]([O-])c1cc(Cl)ccc1Sc1ccccc1Br | inhibition [6]: 92%; IC50 [7]: 1.41 µM; inhibition [2]: 60%; inhibition [8]: 44%; inhibition [9]: 30%; Activity (SH-SY5Y): Active; inhibition (Astrocyte): Active; inhibition (Microglia): Active
13% |  | Nc1ccc(Sc2ccc(Cl)cc2N)cc1 | 
18% |  | COc1ccc(Sc2ccncc2)cc1 | 
69% | 3.6 µM | O=[N+]([O-])c1cc(Cl)ccc1Sc1ccccn1 | 
81% | 1.6 µM | O=[N+]([O-])c1cc(Cl)ccc1Sc1cccs1 | 
12% |  | c1cnc(Sc2ccncc2)nc1 | 
74% | 6.48 µM | Nc1ccccc1Sc1cc(Cl)c(Cl)cc1[N+](=O)[O-] | 
 |  | Br.OCC/N=c1/nc(-c2ccccc2)n(-c2ccccc2)s1 | IC50 (Phosphodiesterase 7): 1.11 µM; Activity (Mus musculus): Non-toxic
26% |  | CC(=O)Nc1ccc(Sc2ccc([N+](=O)[O-])cc2Cl)cc1 | 
79% | 1.47 µM | Nc1ccc(Sc2ccc([N+](=O)[O-])c(Cl)c2)cc1 | inhibition [6]: 42%; inhibition [2]: 22%; inhibition [8]: 3%; inhibition [9]: 2%; Activity (SH-SY5Y): Active; inhibition (Astrocyte): Active; inhibition (Microglia): Active
7% |  | CC(=O)Nc1ccc(Sc2ccc(Cl)cc2[N+](=O)[O-])cc1 | 
69% | 5.75 µM | Nc1ccccc1Sc1ccc(Cl)cc1[N+](=O)[O-] | 

SMILES | inhibition [1] | IC50 [5] | also measured
O=c1c2ccccc2[nH]c(=S)n1-c1ccccc1 | 76% | 4.68 µM | 
